Data set [1] is described as follows: Metabolic stability in human liver microsomes assessed as compound remaining at 10 uM after 1 hr by LC/MS/MS analysis. It counts as ADME. As to conditions: read-out: Stability. In a few lines: (§1)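 Prodrug at 10 µM spiked into mouse or human plasma or liver microsomes, incubated at 37 °C on an orbital shaker. Triplicate aliquots taken at 0, 30 and 60 min, quenched with 3 volumes of ice-cold acetonitrile containing losartan internal standard, vortexed, spun 12000 g for 10 min. Parent disappearance followed by LC/MS/MS and reported as % remaining at 1 h.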

The nature of data set [2]: Metabolic stability in mouse plasma assessed as compound remaining at 10 uM after 1 hr by LC/MS/MS analysis. It is filed as ADME, cell-free. The conditions noted are these: read-out: Stability. A digest of the protocol:
as §1

The nature of data set [3]: Metabolic stability in human plasma assessed as compound remaining at 10 uM after 1 hr by LC/MS/MS analysis. The conditions noted are these: read-out: Stability. It counts as ADME, cell-free. In a few lines:
as §1

Data set [4] is described as follows: Metabolic stability in mouse liver microsomes assessed as compound remaining at 10 uM after 1 hr by LC/MS/MS analysis. It counts as ADME. The conditions noted are these: read-out: Stability. In a few lines:
as §1
For orientation: Liver microsomes are a subcellular fraction often used to study metabolism.

A short description of data set [5]: Chemical stability of compound. It counts as physicochemical.
Data set [6] relates to Plasma. The data set is described as follows: Prodrug activation in mouse plasma assessed as 2-phosphonomethylpentanedioic acid formation at 30 mg/kg administered via oral gavage after 30 mins by LC/MS/MS analysis. It counts as organism-based. The conditions noted are these: in vivo, 0.5 h. In a few lines:
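Mice given prodrug orally at 30 mg/kg (equivalent of 1), 10 mL/kg volume; blood taken at 30 min, N=3. Plasma extracted with methanol containing 2-PMSA internal standard. Released 1 measured selectively after mild MTBSTFA derivatization (~60 °C, 40 min) by LC/MS/MS. Total prodrug plus metabolites measured separately after n-butanol/3N HCl derivatization (60°C, 30 min), which converts all species to butyl esters of 1.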

Data set [7] deals with Canis familiaris. The data set is described as follows: Cmax in beagle dog assessed as 2-phosphonomethylpentanedioic acid at 10 mg/kg administered via oral gavage measured after 30 mins to 8 hrs by LC/MS/MS analysis. It counts as ADME, organism-based, Canis lupus familiaris. More on the design: dose 10 mg/kg, route oral. The conditions noted are these: in vivo. A digest of the protocol: (§2)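 Single beagle dog given oral dose of 10 mg/kg (expressed as equivalent of 1). Jugular venipuncture blood at 0, 30 min, 1, 2, 4, 6, 8 h into potassium oxalate/NaF tubes, kept on wet ice, spun 3000 x g, 4°C, 5 min; plasma frozen at -60 to -80°C. LC/MS/MS. Cmax and Tmax taken as observed values; AUC to last sample by log-linear trapezoidal rule.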

Data set [8] concerns Canis familiaris. The data set is described as follows: Tmax in beagle dog assessed as 2-phosphonomethylpentanedioic acid at 10 mg/kg administered via oral gavage measured after 30 mins to 8 hrs by LC/MS/MS analysis. It is filed as ADME, organism-based, Canis lupus familiaris. As to conditions: in vivo. A digest of the protocol:
as §2

Data set [9] relates to Canis familiaris. The experiment in a line: AUC (0 to t) in beagle dog assessed as 2-phosphonomethylpentanedioic acid at 10 mg/kg administered via oral gavage measured after 30 mins to 8 hrs by LC/MS/MS analysis. It is filed as ADME, organism-based, Canis lupus familiaris. More on the design: dose 10 mg/kg, time upper 8 hr, time lower 0.5 hr, route oral. As to conditions: in vivo. A digest of the protocol: as §2

Data set [10] concerns Mus musculus. The data set is described as follows: Cmax in mouse assessed as 2-phosphonomethylpentanedioic acid at 30 mg/kg administered via oral gavage measured after 15 mins to 4 hrs by LC/MS/MS analysis. It counts as ADME, organism-based. More on the design: dose 30 mg/kg, route oral. As to conditions: in vivo. A digest of the protocol:
(§3)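 Mice dosed orally at 30 mg/kg (equivalent of 1), 10 mL/kg dosing volume. Cardiac-puncture blood at 0, 15, 30 min, 1, 2, 4 h, n=3 per time point; plasma stored at -80°C. Methanol precipitation with 2-PMSA internal standard, then mild MTBSTFA derivatization (~60 °C, 40 min) so only free 1 is measured by LC/MS/MS. Cmax/Tmax observed; AUC to last sample by log-linear trapezoidal rule.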

For data set [11], the system named is Mus musculus. The experiment in a line: Tmax in mouse assessed as 2-phosphonomethylpentanedioic acid at 30 mg/kg administered via oral gavage measured after 15 mins to 4 hrs by LC/MS/MS analysis. It is filed as ADME, organism-based. The conditions noted are these: in vivo. In a few lines:
as §3

Data set [12] relates to Mus musculus. The data set is described as follows: AUC (0 to t) in mouse assessed as 2-phosphonomethylpentanedioic acid at 30 mg/kg administered via oral gavage measured after 15 mins to 4 hrs by LC/MS/MS analysis. The conditions noted are these: in vivo. More on the design: time upper 4 hr, dose 30 mg/kg, time lower 0.25 hr, route oral. It is filed as ADME, organism-based. In a few lines: as §3

Data set [13] is described as follows: Tmax in mouse at 30 mg/kg administered via oral gavage measured after 15 mins to 4 hrs by LC/MS/MS analysis. It is filed as ADME, organism-based. As to conditions: in vivo. A digest of the protocol: (§4)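 Mice were dosed by oral gavage at 30 mg/kg (parent-drug equivalent) in 10 mL/kg. Blood was taken by cardiac puncture at 0, 15 and 30 min and 1, 2 and 4 h, n=3 per time point. Plasma was stored at -80 °C and the released parent drug measured by LC/MS/MS. Cmax and Tmax are observed values; AUC is the log-linear trapezoidal AUClast.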

Data set [14] can be described thus: AUC (0 to t hrs) in mouse at 30 mg/kg administered via oral gavage measured after 15 mins to 4 hrs by LC/MS/MS analysis. It is filed as ADME, organism-based. More on the design: time lower 0.25 hr, dose 30 mg/kg, time upper 4 hr, route oral. As to conditions: in vivo. A digest of the protocol:
as §4

Data set [15] in a line: Cmax in mouse at 10 mg/kg administered via oral gavage measured after 15 mins to 4 hrs by LC/MS/MS analysis. It counts as ADME, organism-based. More on the design: dose 10 mg/kg, route oral. The conditions noted are these: in vivo.
A short description of data set [16]: AUC (0 to t hrs) in mouse at 10 mg/kg administered via oral gavage measured after 15 mins to 4 hrs by LC/MS/MS analysis. It is filed as ADME, organism-based. More on the design: dose 10 mg/kg, time 0.25-4 hr, route oral. The conditions noted are these: in vivo.
The test system of data set [17] is Plasma. The data set is described as follows: Plasma concentration in rhesus monkey at 10 mg/kg, po measured at 0.25 to 2 hrs post dose. As to conditions: in vivo. It counts as ADME, organism-based, Macaca mulatta.
Data set [18] is described as follows: Cmax in mouse at 30 mg/kg administered via oral gavage measured after 15 mins to 4 hrs by LC/MS/MS analysis. More on the design: dose 30 mg/kg, route oral. As to conditions: in vivo. It is filed as ADME, organism-based. A digest of the protocol:
as §4

Molecules are shown by their SMILES.

As usually defined, the Cmax is the maximum level reached in the sampled fluid or tissue. For orientation: Tmax means the time from dosing to the highest level. A word on the AUC(0-t): it is exposure summed from dosing to a finite time, without extrapolation to infinity.

As for `COC(=O)CCC(CP(=O)(OCOC(=O)C(C)(C)C)OCOC(=O)C(C)(C)C)C(=O)OC` (configuration not stated), the remaining at 1 h, 10 µM in data set [1] is 0%; in data set [2], 0%; in data set [3], 29%; in data set [4], 0%.
On to `CC(C)OC(=O)OCOP(=O)(CC(CCC(=O)O)C(=O)O)OCOC(=O)OC(C)C` (configuration not stated), for which the Stability result in data set [5] is reported as “Unstable”.
For the molecule `COC(=O)CCC(CP(=O)(OCOC(=O)OC(C)C)OCOC(=O)OC(C)C)C(=O)OC` (configuration not stated), the remaining at 1 h, 10 µM in [1] worked out at 0%; in data set [2] it was 0.1%; in data set [3] it was 0%; in data set [4], 0.1%.
Take `CCOC(=O)C(CCC(=O)O)CP(=O)(OCOC(=O)C(C)(C)C)OCOC(=O)C(C)(C)C` (configuration not stated): the remaining at 1 h, 10 µM was found to be 26% in data set [1], 3% in [2], 61% in data set [3] and 0% in data set [4]. Also, the Drug metabolism in [6] stood at 0.54 µM.
`COC(=O)CCC(CP(=O)(O)O)C(=O)OC` (configuration not stated): the remaining at 1 h, 10 µM in [1] was 103%; in [2] it was 86%; in data set [3], 96%; in [4], 101%.
For `CC(C)(C)C(=O)OCOC(=O)C(CCC(=O)O)CP(=O)(OCOC(=O)C(C)(C)C)OCOC(=O)C(C)(C)C` (configuration not stated), the remaining at 1 h, 10 µM turned out to be 0% in data set [1], 0% in [2], 79% in data set [3] and 0% in data set [4]. In addition, in [6], the Drug metabolism amounted to 15.8 µM.
As to `CC(C)OC(=O)OCOC(=O)C(CCC(=O)O)CP(=O)(OCOC(=O)OC(C)C)OCOC(=O)OC(C)C` (configuration not stated), the remaining at 1 h, 10 µM turned out to be 0% in data set [1], 0% in data set [2], 48% in data set [3] and 0% in data set [4]. For the same molecule, the Cmax in data set [7] came out at 51100 nM; in [10], 15100 nM. The results for the Tmax in data set [8] and in [11] were 1 h and 0.5 h, respectively. Further, the AUCt in data set [9] turned out to be 126 µM·h; in data set [12], 35.9 µM·h. For the same molecule, the Drug metabolism in data set [6] is 15.66 µM.
Turning to `CCOC(=O)C(CCC(=O)O)CP(=O)(OCOC(=O)OC(C)C)OCOC(=O)OC(C)C` (configuration not stated), the remaining at 1 h, 10 µM in [1] stood at 32%; in data set [2] it was 0%; in data set [3], 80%; in data set [4], 0%. The Drug metabolism in data set [6] was found to be 0.49 µM.
In the case of `CCOC(=O)CCC(CP(=O)(OCOC(=O)C(C)(C)C)OCOC(=O)C(C)(C)C)C(=O)OCC` (configuration not stated), the remaining at 1 h, 10 µM in data set [1] came to 0%; in data set [2], 0%; in data set [3], 18%; in data set [4], 0%.
`COC(=O)C(CCC(=O)O)CP(=O)(OCOC(=O)C(C)(C)C)OCOC(=O)C(C)(C)C` (configuration not stated): the remaining at 1 h, 10 µM in [1] amounted to 54%; in [2], 0%; in data set [3], 82%; in data set [4], 0%. For the same molecule, the Drug metabolism in data set [6] turned out to be 0.74 µM.
For `CCOC(=O)CCC(CP(=O)(O)O)C(=O)OCC` (configuration not stated), the remaining at 1 h, 10 µM in data set [1] was found to be 88%; in [2], 59%; in [3], 73%; in data set [4], 83%.
As to `O=C(O)CCC(CP(=O)(O)O)C(=O)O` (configuration not stated), the remaining at 1 h, 10 µM was determined as 91% in data set [1], 85% in data set [2], 83% in data set [3] and 100% in data set [4]. Also, the Tmax in data set [13] worked out at 1 h. Further, the AUC(0-t) in data set [14] was found to be 1.94 µM·h; in data set [16] it was 0.6 µM·h. The Cmax in data set [15] came out at 280 nM; in data set [18], 860 nM. Further, the concentration in [17] was found to be 180 nM.

(Values after ChEMBL document CHEMBL3792359, “Discovery of Orally Available Prodrugs of the Glutamate Carboxypeptidase II (GCPII) Inhibitor 2-Phosphonomethylpentanedioic Acid (2-PMPA)” (J Med Chem, 2016).)
